For assay [1], the target named is T1, Signal transducer and activator of transcription 3 (Homo sapiens, UniProt P40763). The assay is described as follows: Inhibition of SH2 domain of Stat3 constitutive phosphorylation at Tyr705 in human MDA-MB-468 cells at 25 uM after 2 hrs by Western blotting. It is filed as cell-based. Summed up: (§1)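 MDA-MB-468 cells (4×10^5/well, DMEM 10% FCS, overnight) given prodrug from freshly made 10 mM DMSO stock for 2 h. Lysates in Hepes pH 7.4 Triton buffer with phosphatase/protease inhibitors; 12 μg protein on 8% SDS-PAGE, PVDF, probed for pStat3 Y705 by ECL, then stripped and reprobed for total Stat3.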
Background: In western blotting, separated proteins are transferred to a membrane and probed.

Assay [2] relates to MDA-MB-468. The assay is described as follows: Cytotoxicity against human MDA-MB-468 cells after 72 hrs by MTT assay. It is filed as functional, cell-based. The conditions noted are these: MDA-MB-468, 72 h. Summed up:
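MDA-MB-468 cells in DMEM/10% FBS, 1500 cells/well in triplicate; medium changed next day. Prodrug stock 10 mM in ethanol, diluted into wells (ethanol <1% final); single dose or daily re-addition at 24 and 48 h in same medium. MTT read-out at 72 h; assays run three times.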

Assay [3] has as its target T1, Signal transducer and activator of transcription 3. The assay is described as follows: Inhibition of SH2 domain of Stat3 constitutive phosphorylation at Tyr705 in human MDA-MB-468 cells at 5 uM after 2 hrs by Western blotting. It is filed as cell-based. Summed up: as §1
Assay [4] shares this target. The assay is described as follows: Inhibition of SH2 domain of Stat3 constitutive phosphorylation at Tyr705 in human MDA-MB-468 cells at 5 uM after 30 mins by Western blotting. It is filed as cell-based. Summed up: (§2)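 MDA-MB-468 cells given a single 5 μM prodrug dose and harvested at set times; pTyr705 and total Stat3 by Western blot of 12 μg lysate protein on 8% SDS-PAGE.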

Assay [5] has the same target. The assay is described as follows: Inhibition of SH2 domain of Stat3 constitutive phosphorylation at Tyr705 in human MDA-MB-468 cells at 0.5 uM after 2 hrs by Western blotting. The assay is classed as cell-based. Summed up: as §1
Assay [6] shares this target. The assay is described as follows: Inhibition of SH2 domain of Stat3 constitutive phosphorylation at Tyr705 in human MDA-MB-468 cells at 5 uM after 4 hrs by Western blotting. It is filed as cell-based. Summed up:
as §2

Assay [7] shares this target. The assay is described as follows: Inhibition of SH2 domain of Stat3 constitutive phosphorylation at Tyr705 in human MDA-MB-468 cells at 5 uM after 8 hrs by Western blotting. The assay is classed as cell-based. Summed up:
as §2

Assay [8] has the same target. The assay is described as follows: Inhibition of SH2 domain of Stat3 constitutive phosphorylation at Tyr705 in human MDA-MB-468 cells at 5 uM after 16 hrs by Western blotting. The assay is classed as cell-based. Summed up: as §2
Assay [9] shares this target. The assay is described as follows: Inhibition of EGF-induced SH2 domain of Stat3 phosphorylation at Tyr705 in human MDA-MB-468 cells at 5 uM treated 1.5 hrs before EGF challenge measured after 30 mins by Western blotting. The assay is classed as cell-based. Summed up:
(§3)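 MDA-MB-468 cells pretreated 1.5 h with prodrug (5 μM), then EGF 100 ng/mL for 30 min; lysates split onto three PVDF blots probed for phospho/total Stat3, pSer473/total Akt, and phospho/total Stat5.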

In assay [10] the target is T2, Signal transducer and activator of transcription 5A (Homo sapiens) (UniProt P42229).
T2 sequence (whole entry): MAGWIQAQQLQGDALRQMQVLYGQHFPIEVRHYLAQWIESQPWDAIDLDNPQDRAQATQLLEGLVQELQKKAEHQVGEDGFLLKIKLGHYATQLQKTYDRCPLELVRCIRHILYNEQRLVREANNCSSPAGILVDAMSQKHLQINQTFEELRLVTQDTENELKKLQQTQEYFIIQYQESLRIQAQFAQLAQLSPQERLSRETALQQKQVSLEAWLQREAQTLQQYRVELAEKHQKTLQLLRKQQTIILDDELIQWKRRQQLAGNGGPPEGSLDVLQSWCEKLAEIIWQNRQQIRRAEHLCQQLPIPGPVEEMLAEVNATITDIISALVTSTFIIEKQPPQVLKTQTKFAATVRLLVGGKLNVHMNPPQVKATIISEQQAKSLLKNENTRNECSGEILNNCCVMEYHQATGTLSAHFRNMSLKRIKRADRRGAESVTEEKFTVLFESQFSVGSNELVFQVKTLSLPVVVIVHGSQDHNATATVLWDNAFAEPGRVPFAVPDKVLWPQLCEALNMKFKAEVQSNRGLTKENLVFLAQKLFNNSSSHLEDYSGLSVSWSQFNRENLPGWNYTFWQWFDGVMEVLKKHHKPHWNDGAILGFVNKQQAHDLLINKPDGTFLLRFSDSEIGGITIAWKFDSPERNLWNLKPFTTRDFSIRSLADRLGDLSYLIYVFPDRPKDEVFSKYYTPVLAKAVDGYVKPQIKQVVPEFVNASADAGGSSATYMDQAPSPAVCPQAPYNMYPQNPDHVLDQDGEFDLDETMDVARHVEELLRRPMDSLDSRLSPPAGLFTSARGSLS
The assay is described as follows: Inhibition of EGF-induced SH2 domain of Stat5 phosphorylation at Tyr694 in human MDA-MB-468 cells at 5 uM treated 1.5 hrs before EGF challenge measured after 30 mins by Western blotting. The assay is classed as cell-based. Summed up: as §3

In assay [11] the target is RAC-alpha serine/threonine-protein kinase (Homo sapiens) (UniProt P31749). The assay is described as follows: Inhibition of EGF-induced Akt phosphorylation at Ser473 in human MDA-MB-468 cells at 5 uM treated 1.5 hrs before EGF challenge measured after 30 mins by Western blotting. It is filed as cell-based. Summed up:
as §3

The target in assay [12] is T3, Signal transducer and activator of transcription 1-alpha/beta (Homo sapiens) (UniProt P42224).
T3 sequence (whole entry): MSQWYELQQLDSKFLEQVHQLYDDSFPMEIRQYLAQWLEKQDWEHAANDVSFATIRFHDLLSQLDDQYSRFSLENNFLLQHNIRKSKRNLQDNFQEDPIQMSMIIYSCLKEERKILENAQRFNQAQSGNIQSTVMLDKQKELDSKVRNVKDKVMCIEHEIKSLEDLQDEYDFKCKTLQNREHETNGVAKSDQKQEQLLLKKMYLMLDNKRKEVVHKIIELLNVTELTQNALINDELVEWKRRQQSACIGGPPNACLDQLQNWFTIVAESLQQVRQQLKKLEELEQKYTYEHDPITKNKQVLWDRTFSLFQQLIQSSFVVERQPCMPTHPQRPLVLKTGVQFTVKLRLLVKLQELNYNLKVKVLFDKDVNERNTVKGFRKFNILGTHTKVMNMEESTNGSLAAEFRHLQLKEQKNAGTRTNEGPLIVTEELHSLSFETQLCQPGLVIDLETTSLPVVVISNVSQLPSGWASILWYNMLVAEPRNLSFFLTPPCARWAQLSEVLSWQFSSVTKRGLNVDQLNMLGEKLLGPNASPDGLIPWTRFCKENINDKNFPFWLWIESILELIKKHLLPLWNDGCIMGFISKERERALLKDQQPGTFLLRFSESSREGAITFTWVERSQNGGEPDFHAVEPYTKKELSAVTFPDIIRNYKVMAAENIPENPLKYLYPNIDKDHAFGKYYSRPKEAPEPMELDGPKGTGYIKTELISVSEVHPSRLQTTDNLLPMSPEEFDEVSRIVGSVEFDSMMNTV
The assay is described as follows: Inhibition of IFN-gamma-induced Stat1 phosphorylation at Tyr701 in human MDA-MB-468 cells treated 1.5 hrs before IFN-gamma challenge measured after 30 mins by Western blotting. The assay is classed as cell-based. Summed up:
(§4)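 MDA-MB-468 cells exposed to rising prodrug concentrations for 1.5 h, then interferon γ 25 ng/mL for 30 min; Western blot for pTyr701 and total Stat1.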

Assay [13] addresses T3, Signal transducer and activator of transcription 1-alpha/beta (Homo sapiens). The assay is described as follows: Inhibition of IFN-gamma-induced Stat1 phosphorylation at Tyr701 in human MDA-MB-468 cells at 5 uM treated 1.5 hrs before IFN-gamma challenge measured after 30 mins by Western blotting. It is filed as cell-based. Summed up:
as §4

Assay [14] deals with MDA-MB-468. The assay is described as follows: Selectivity ratio of inhibition of IFNgamma-induced Stat1 phosphorylation at Tyr701 to inhibition of EGF-induced SH2 domain of Stat3 phosphorylation at Tyr705 in human MDA-MB-468 cells. The assay is classed as cell-based.
Assay [15] can be described thus: Cytotoxicity against human NCI-H528 cells assessed as cell growth inhibition at 5 to 10 uM after 72 hrs by MTT assay. It is filed as functional. Summed up: (§5)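 Cell lines with constitutive Stat3 phosphorylation (melanoma, NSCLC) exposed to prodrug at 5–10 μM. Percent growth inhibition recorded.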
In general terms: Tetrazolium assays rely on reduction of a dye to a coloured formazan, in cell work by metabolically active cells.

For the next assay, the system named is MeWo. The assay is described as follows: Cytotoxicity against human MeWo cells assessed as cell growth inhibition at 5 to 10 uM after 72 hrs by MTT assay. It is filed as functional. Summed up:
as §5

The next assay has as its system A-375. The assay is described as follows: Cytotoxicity against human A375 cells assessed as cell growth inhibition at 5 to 10 uM after 72 hrs by MTT assay. It is filed as functional. Summed up:
as §5

The nature of assay [16]: Cytotoxicity against human H1299 cells assessed as cell growth inhibition at 5 to 10 uM after 72 hrs by MTT assay. The assay is classed as functional, NCI-H1299. Summed up:
as §5

The nature of assay [17]: Cytotoxicity against human NCI-H1819 cells assessed as cell growth inhibition at 5 to 10 uM after 72 hrs by MTT assay. The assay is classed as functional. Summed up:
as §5

In a further assay the test system is A549. The assay is described as follows: Cytotoxicity against human A549 cells assessed as cell growth inhibition at 5 to 10 uM after 72 hrs by MTT assay. It is filed as functional. Summed up:
as §5

Another assay relates to NCI-H520. The assay is described as follows: Cytotoxicity against human NCI-H520 cells assessed as cell growth inhibition at 5 to 10 uM after 72 hrs by MTT assay. It is filed as functional. Summed up:
as §5

Assay [18] has as its target Focal adhesion kinase 1 (Homo sapiens) (UniProt Q05397). The assay is described as follows: Inhibition of constitutive FAK phosphorylation at Tyr861 in human MDA-MB-468 cells at 5 uM measured after 2 hrs by Western blotting.

pIC50: −log10 of the molar value. The source made the active and inactive calls. The rule behind the calls is not given here.

T1 sequence (P40763 whole entry, the tested form may be a part): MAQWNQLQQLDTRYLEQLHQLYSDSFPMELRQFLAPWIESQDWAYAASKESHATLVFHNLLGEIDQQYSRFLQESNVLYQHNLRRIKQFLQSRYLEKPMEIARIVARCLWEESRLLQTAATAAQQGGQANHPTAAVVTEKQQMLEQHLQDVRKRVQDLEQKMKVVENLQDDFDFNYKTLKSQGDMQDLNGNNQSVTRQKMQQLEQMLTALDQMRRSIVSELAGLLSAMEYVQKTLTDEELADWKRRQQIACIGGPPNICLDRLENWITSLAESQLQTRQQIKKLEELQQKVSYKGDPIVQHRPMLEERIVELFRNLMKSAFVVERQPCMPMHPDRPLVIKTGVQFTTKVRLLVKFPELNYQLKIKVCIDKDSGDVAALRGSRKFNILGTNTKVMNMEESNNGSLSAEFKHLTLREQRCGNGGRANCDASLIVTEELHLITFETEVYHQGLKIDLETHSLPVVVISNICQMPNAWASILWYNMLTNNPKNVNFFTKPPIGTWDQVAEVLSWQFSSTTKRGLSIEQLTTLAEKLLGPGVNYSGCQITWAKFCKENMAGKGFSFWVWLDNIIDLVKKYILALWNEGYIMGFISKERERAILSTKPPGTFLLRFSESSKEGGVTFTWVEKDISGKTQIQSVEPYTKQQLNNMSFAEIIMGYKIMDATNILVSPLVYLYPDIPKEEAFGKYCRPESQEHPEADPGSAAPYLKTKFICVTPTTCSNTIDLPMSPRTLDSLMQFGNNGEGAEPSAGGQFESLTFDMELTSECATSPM
Chain of RAC-alpha serine/threonine-protein kinase (Homo sapiens) (P31749 whole entry): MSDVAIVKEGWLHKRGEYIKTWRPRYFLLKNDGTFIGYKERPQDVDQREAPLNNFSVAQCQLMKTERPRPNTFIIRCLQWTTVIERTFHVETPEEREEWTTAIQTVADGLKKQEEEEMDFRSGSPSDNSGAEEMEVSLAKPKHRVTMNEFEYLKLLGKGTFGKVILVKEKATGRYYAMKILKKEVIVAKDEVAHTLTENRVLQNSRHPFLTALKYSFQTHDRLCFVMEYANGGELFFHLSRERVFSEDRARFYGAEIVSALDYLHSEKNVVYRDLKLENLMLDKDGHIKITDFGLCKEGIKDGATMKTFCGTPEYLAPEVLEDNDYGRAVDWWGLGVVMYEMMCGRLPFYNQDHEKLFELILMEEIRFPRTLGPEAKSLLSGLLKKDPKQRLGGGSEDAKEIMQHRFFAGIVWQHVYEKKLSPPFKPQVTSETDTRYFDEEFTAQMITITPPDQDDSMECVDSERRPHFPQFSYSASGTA
Chain of Focal adhesion kinase 1 (Homo sapiens) (Q05397 2-1052 limits assumed): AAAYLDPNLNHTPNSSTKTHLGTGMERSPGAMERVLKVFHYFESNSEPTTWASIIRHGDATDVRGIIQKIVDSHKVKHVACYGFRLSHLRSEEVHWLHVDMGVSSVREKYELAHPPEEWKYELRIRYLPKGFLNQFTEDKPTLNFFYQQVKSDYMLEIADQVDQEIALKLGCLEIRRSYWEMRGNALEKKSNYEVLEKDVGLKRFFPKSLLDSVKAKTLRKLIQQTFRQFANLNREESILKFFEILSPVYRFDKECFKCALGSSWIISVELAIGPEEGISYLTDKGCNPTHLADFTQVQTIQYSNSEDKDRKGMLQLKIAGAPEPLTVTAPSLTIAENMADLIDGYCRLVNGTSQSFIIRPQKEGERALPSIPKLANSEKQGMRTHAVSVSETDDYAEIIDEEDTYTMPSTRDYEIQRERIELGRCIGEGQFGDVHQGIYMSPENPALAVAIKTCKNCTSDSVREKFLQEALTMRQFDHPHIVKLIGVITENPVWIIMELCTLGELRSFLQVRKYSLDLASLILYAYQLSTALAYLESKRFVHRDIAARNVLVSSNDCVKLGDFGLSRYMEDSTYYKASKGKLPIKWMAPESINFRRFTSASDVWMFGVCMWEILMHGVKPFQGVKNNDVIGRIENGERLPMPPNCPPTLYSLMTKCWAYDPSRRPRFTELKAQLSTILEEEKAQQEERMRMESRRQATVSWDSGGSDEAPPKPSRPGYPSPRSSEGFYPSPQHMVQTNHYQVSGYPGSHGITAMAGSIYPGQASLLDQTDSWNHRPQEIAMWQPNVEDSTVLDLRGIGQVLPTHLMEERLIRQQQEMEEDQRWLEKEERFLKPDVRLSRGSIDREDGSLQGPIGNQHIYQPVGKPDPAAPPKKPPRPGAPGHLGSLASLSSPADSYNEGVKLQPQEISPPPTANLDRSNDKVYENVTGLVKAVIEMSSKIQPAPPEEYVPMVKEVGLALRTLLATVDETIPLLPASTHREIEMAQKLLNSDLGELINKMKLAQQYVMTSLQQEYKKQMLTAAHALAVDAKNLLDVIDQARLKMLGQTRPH

For orientation: pIC50 means the IC50 on a negative log10 scale, so that one unit is a factor of ten. A high value points to a small IC50. `CCCC[C@H](NC(=O)/C=C(\C)c1ccc(C(F)(F)P(=O)(OCOC(=O)C(C)(C)C)OCOC(=O)C(C)(C)C)cc1)C(=O)N1C[C@@H]2C[C@@H]2[C@@H]1C(=O)N[C@H](C)CCC(N)=O`: the inhibition result in assay [1] is “Active”. Besides, the pIC50 in the assay with MDA-MB-468 [2] was 4.52.
As to `CCCC[C@H](NC(=O)/C=C(\C)c1ccc(C(F)(F)P(=O)(OCOC(=O)C(C)(C)C)OCOC(=O)C(C)(C)C)cc1)C(=O)N1CC2CC2C1C(=O)NCCNC(N)=O` (mixture of isomers), in [3], the inhibition entry was “Active”.
Turning to `CCCC[C@H](NC(=O)/C=C(\C)c1ccc(C(F)(F)P(=O)(OCOC(=O)C(C)(C)C)OCOC(=O)C(C)(C)C)cc1)C(=O)N1C[C@H]2C[C@H]2[C@H]1C(=O)N[C@@H](CCC(N)=O)C(C)OCc1ccccc1` (some centres not stated), the inhibition entry in [4], in [5], in [6], in assay [7], in assay [9] and in assay [13] was “Active” throughout. The inhibition result in [8], in [10], in assay [11] and in [18] was “inactive” throughout. Moreover, the inhibition result in assay [12] is “Dose-dependent effect”. The Ratio in the assay on MDA-MB-468 [14] amounted to 10. The “growth inhibition (GI)” value (in [15]; with MeWo; in the assay with A-375; in assay [16]; in assay [17]; in the assay on A549) was less than 20% each time. In the assay on NCI-H520, the “growth inhibition (GI)” value was less than 20%.

These data come from ChEMBL document CHEMBL1773023, “Potent and selective phosphopeptide mimetic prodrugs targeted to the Src homology 2 (SH2) domain of signal transducer and activator of transcription 3” (J Med Chem, 2011).
